Experimental data as given in ChEMBL document CHEMBL1145160, “Neoclerodane diterpenes as a novel scaffold for mu opioid receptor ligands” (J Med Chem, 2005).
Calls of active or inactive are those of the source. The rule behind the calls is not given here.

Key:
Mus musculus [1] = test: In vivo opioid receptor activity in mouse tail flick assay; type: functional
Mus musculus [2] = test: In vivo antinociceptive activity against opioid receptor in mouse hot plate […] assay; No inhibition (inactive at 30 uM); type: functional, organism-based
Mus musculus [3] = test: In vivo antinociceptive activity against opioid receptor in mouse p-phenylquinone writhing test; No inhibition (inactive at 1 uM); type: functional, organism-based
Mus musculus [4] = test: In vivo opioid receptor activity in mouse p-phenylquinone writhing assay; type: functional
[5] = biological target: T1, Kappa-type opioid receptor (Homo sapiens, UniProt P41145); test: Stimulation of [35S]GTP-gamma-S, binding to Opioid receptor kappa1 expressed in CHO cells; type: functional, cell-based
T1 sequence (P41145 whole entry): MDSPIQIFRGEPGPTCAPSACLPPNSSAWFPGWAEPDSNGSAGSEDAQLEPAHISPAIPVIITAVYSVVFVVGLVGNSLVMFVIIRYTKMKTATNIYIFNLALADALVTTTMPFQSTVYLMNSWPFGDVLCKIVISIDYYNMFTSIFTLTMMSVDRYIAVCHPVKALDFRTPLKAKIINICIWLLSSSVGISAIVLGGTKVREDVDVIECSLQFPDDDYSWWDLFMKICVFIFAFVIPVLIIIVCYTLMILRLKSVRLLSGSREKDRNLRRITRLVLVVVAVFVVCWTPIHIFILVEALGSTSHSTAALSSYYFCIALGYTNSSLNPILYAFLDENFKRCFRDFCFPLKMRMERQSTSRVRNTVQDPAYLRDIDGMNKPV
Outline: (§1)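 Membranes from CHO cells stably transfected with DNA for the human μ, δ or κ opioid receptor; agonist-stimulated [35S]GTPγS binding measured; potency given as EC50 ± SD, efficacy as Emax.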

[6] = biological target: T2, Delta-type opioid receptor (Homo sapiens, UniProt P41143); test: Inhibition of [125I]- IOXY binding to human Opioid receptor delta1
T2 sequence (P41143 whole entry): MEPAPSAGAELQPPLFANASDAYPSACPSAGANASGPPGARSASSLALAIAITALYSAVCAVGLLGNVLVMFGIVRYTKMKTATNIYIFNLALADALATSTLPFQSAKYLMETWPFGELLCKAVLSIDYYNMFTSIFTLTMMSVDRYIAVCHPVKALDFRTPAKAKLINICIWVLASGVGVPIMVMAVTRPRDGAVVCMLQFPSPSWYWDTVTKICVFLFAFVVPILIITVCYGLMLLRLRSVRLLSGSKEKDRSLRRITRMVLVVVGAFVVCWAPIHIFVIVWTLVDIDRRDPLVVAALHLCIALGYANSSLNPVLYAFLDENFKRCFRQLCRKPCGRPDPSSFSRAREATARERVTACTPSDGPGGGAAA

[7] = biological target: T1, Kappa-type opioid receptor; test: Stimulatory effect on [35S]GTP gammaS binding to Opioid receptor kappa1 expressed in CHO cells compared to 500 nM U50,488; type: functional, cell-based; outline: as §1
[8] = biological target: Opioid receptors; mu & kappa (Homo sapiens) (UniProt P41145+P35372); test: Relative affinity for human opioid receptor mu1 and kappa1; type: protein assay
Sequence of Opioid receptors; mu & kappa (Homo sapiens) (P35372 whole entry, looked up): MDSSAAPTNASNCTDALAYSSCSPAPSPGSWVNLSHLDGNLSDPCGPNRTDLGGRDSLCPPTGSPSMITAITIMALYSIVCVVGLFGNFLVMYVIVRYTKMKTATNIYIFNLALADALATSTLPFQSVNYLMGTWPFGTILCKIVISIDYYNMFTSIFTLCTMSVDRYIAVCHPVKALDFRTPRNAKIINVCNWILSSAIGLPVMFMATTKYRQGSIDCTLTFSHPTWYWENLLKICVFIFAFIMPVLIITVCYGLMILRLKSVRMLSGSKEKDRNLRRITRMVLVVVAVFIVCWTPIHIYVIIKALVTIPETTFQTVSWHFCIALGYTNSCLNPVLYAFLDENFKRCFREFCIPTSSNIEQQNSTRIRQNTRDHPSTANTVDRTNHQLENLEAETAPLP
Sequence of Opioid receptors; mu & kappa (Homo sapiens) (P41145 whole entry, looked up): as the sequence (P41145 whole entry) above

Mu-type opioid receptor [9] = biological target: T3, Mu-type opioid receptor (Homo sapiens, UniProt P35372); test: Inhibition of [125I]- IOXY binding to human Opioid receptor mu1
T3 sequence (P35372 whole entry): as the sequence (P35372 whole entry, looked up) above

Mu-type opioid receptor [10] = biological target: T3, Mu-type opioid receptor; test: Stimulatory effect on [35S]-GTP gammaS binding to Opioid receptor mu1 expressed in CHO cells compared to 10 uM DAMGO; type: cell-based; outline: as §1
Mu-type opioid receptor [11] = biological target: T3, Mu-type opioid receptor; test: Stimulation of [35S]GTP-gamma-S, binding to Opioid receptor mu1 expressed in CHO cells; ND = Not determined; type: functional, cell-based; outline: as §1
[12] = biological target: Opioid receptors; delta & kappa (Homo sapiens) (UniProt P41145+P41143); test: Relative affinity for human opioid receptor delta1 and kappa1; type: protein assay
Sequence of Opioid receptors; delta & kappa (Homo sapiens) (P41143 whole entry, looked up): as the sequence (P41143 whole entry) above
Sequence of Opioid receptors; delta & kappa (Homo sapiens) (P41145 whole entry, looked up): as the sequence (P41145 whole entry) above

[13] = biological target: T2, Delta-type opioid receptor; test: Stimulation of [35S]-GTP gammaS binding to Opioid receptor delta 1 expressed in CHO cells; ND = Not determined; type: functional, cell-based; outline: as §1
Mus musculus [14] = test: In vivo opioid receptor activity in mouse hot plate assay
[15] = biological target: T1, Kappa-type opioid receptor; test: Inhibition of [125I]- IOXY binding to human Opioid receptor kappa1
Mu-type opioid receptor [16] = biological target: T3, Mu-type opioid receptor; test: Stimulation of [35S]GTP-gamma-S, binding to Opioid receptor mu1 expressed in CHO cells; type: functional, cell-based; outline: as §1
Mu-type opioid receptor [17] = biological target: T3, Mu-type opioid receptor; test: Stimulatory effect on [35S]-GTP gammaS binding to Opioid receptor mu1 expressed in CHO cells compared to 10 uM DAMGO; ND = Not determined; type: cell-based; outline: as §1

SMILES | EC50 [5] | Ki [6] | Emax [7] | Selectivity [8] | Ki (Mu-type opioid receptor [9]) | Selectivity [12] | also measured
COC(=O)[C@@H]1C[C@H](OC(C)=O)C(=O)[C@H]2[C@@]1(C)CC[C@H]1C(=O)O[C@H](c3ccoc3)C[C@]21C [SALVINORIN A] | – | – | – | – | – | – | ED50 (Mus musculus [1]): 1.98 mg/kg; inhibition (Mus musculus [2]): inactive; inhibition (Mus musculus [3]): inactive; ED50 (Mus musculus [4]): 0.59 mg/kg
COC(=O)[C@@H]1C[C@H](OS(C)(=O)=O)C(=O)[C@H]2[C@@]1(C)CC[C@H]1C(=O)O[C@H](c3ccoc3)C[C@]21C | 0.03 µM | > 10 µM | 112% | – | – | – | –
COC(=O)[C@@H]1C[C@H](OC(=O)C(C)C)C(=O)[C@H]2[C@@]1(C)CC[C@H]1C(=O)O[C@H](c3ccoc3)C[C@]21C | 0.36 µM | > 10 µM | 105% | 196 | 2.98 µM | – | –
COC(=O)[C@@H]1C[C@H](OC(=O)Nc2ccccc2)C(=O)[C@H]2[C@@]1(C)CC[C@H]1C(=O)O[C@H](c3ccoc3)C[C@]21C | 0.48 µM | – | 100% | 0.2 | – | 2 | Emax (Mu-type opioid receptor [10]): 92%; EC50 (Mu-type opioid receptor [11]): 0.59 µM; EC50 [13]: 2.53 µM
CCC(=O)O[C@H]1C[C@@H](C(=O)OC)[C@]2(C)CC[C@H]3C(=O)O[C@H](c4ccoc4)C[C@]3(C)[C@H]2C1=O | 0.14 µM | 6.69 µM | 110% | – | > 1 µM | 2730 | –
CN1CC[C@]23c4c5ccc(O)c4O[C@H]2[C@@H](O)C=C[C@H]3[C@H]1C5 [MORPHINE] | – | – | – | – | – | – | ED50 (Mus musculus [14]): 0.8 mg/kg
COC(=O)[C@@H]1C[C@H](OC(=N)C(Cl)(Cl)Cl)C(=O)[C@H]2[C@@]1(C)CC[C@H]1C(=O)O[C@H](c3ccoc3)C[C@]21C | – | – | – | > 150 | > 10 µM | 95 | –
COC(=O)[C@@H]1C[C@H](O)[C@H](O)[C@@H]2[C@@]3(C)C[C@@H](c4ccoc4)OC(=O)[C@H]3CC[C@]21C | – | > 10 µM | – | – | > 10 µM | – | Ki [15]: > 10 µM
COC(=O)[C@@H]1C[C@H](OC(=O)c2ccccc2)C(=O)[C@H]2[C@@]1(C)CC[C@H]1C(=O)O[C@H](c3ccoc3)C[C@]21C [HERKINORIN] | 1.32 µM | 1.17 µM | 140% | 0.13 | – | 12 | Emax (Mu-type opioid receptor [10]): 130%; EC50 (Mu-type opioid receptor [16]): 0.5 µM
C=CCNC(=O)O[C@H]1C[C@@H](C(=O)OC)[C@]2(C)CC[C@H]3C(=O)O[C@H](c4ccoc4)C[C@]3(C)[C@H]2C1=O | – | 6.46 µM | – | 5 | 0.64 µM | 55 | –
COC(=O)[C@@H]1C[C@H](OC(=O)c2cccnc2)C(=O)[C@H]2[C@@]1(C)CC[C@H]1C(=O)O[C@H](c3ccoc3)C[C@]21C | 5.74 µM | 4.82 µM | 76% | 0.04 | – | 3 | EC50 (Mu-type opioid receptor [11]): 2.1 µM; Emax (Mu-type opioid receptor [17]): 110%
COC(=O)[C@@H]1C[C@H](OC(C)=O)[C@H](OC(C)=O)[C@H]2[C@@]1(C)CC[C@H]1C(=O)O[C@H](c3ccoc3)C[C@]21C | – | > 10 µM | – | > 15 | > 10 µM | > 15 | –
COC(=O)C(=O)O[C@H]1C[C@@H](C(=O)OC)[C@]2(C)CC[C@H]3C(=O)O[C@H](c4ccoc4)C[C@]3(C)[C@H]2C1=O | – | > 10 µM | – | > 30 | > 10 µM | > 30 | –
C=C(C)C(=O)O[C@H]1C[C@@H](C(=O)OC)[C@]2(C)CC[C@H]3C(=O)O[C@H](c4ccoc4)C[C@]3(C)[C@H]2C1=O | – | 8.88 µM | – | 7 | 0.26 µM | 210 | –
COC(=O)[C@@H]1C[C@H](O[Si](C)(C)C)C(=O)[C@H]2[C@@]1(C)CC[C@H]1C(=O)O[C@H](c3ccoc3)C[C@]21C | – | > 10 µM | – | > 7 | > 10 µM | > 7 | –
COC(=O)[C@@H]1C[C@H](O)[C@H](O)[C@H]2[C@@]1(C)CC[C@H]1C(=O)O[C@H](c3ccoc3)C[C@]21C | – | > 10 µM | – | 2 | 5.74 µM | > 3 | Ki [15]: 3.19 µM
